According to the M2OR odorant receptor database:

Legend:
Conditions in all cases: stereoisomer not certain
OR4F3 (Homo sapiens) = OR4F3 (Homo sapiens) (UniProt Q6IEY1)
Procedure, shortened: (§1)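 Values were gathered from published papers (main text and supplementary material), with extra details requested from the original authors when needed, and checked for typos and inconsistencies. Each receptor–molecule pair is called responsive (active) if the original authors judged the measured signal statistically different from baseline, and non-responsive (inactive) otherwise. Assay methods varied by source, often transient mammalian cell-line luciferase assays. Recorded details include cell line, G-protein, co-transfected protein and tags.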

OR4F4 (Homo sapiens) = OR4F4 (Homo sapiens) (UniProt Q96R69)
OR4F4 (Homo sapiens), sequence (Q96R69 whole entry): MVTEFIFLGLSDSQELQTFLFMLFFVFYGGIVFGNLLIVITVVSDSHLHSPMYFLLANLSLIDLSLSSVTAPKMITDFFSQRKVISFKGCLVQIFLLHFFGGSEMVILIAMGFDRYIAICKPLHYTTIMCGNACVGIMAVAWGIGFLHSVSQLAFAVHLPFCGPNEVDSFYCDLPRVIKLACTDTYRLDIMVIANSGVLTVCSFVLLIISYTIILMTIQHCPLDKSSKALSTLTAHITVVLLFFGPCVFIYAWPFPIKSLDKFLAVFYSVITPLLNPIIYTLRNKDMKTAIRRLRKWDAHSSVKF
Procedure, shortened: as §1

OR4F5 (Homo sapiens) = OR4F5 (Homo sapiens) (UniProt Q8NH21)
OR4F5 (Homo sapiens), sequence (Q8NH21 whole entry): as the sequence (Q96R69 whole entry) above, with A141T, P160L, C221R, R293Q counted along it
Procedure, shortened: as §1

OR4F5 T141A Q293R = test system: OR4F5 T141A Q293R
Procedure, shortened: as §1

OR4F6 (Homo sapiens) = OR4F6 (Homo sapiens) (UniProt Q8NGB9)
OR4F6 (Homo sapiens), sequence (Q8NGB9 whole entry): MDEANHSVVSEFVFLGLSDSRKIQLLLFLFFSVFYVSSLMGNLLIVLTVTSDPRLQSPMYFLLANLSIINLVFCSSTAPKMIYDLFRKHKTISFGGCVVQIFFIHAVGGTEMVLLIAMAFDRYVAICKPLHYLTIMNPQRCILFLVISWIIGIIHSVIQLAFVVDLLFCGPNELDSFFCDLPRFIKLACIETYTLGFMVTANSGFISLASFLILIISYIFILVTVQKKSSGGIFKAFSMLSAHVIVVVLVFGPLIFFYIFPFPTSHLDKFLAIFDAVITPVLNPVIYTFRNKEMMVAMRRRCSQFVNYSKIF
Procedure, shortened: as §1

OR4K1 (Homo sapiens) = OR4K1 (Homo sapiens) (UniProt Q8NGD4)
OR4K1 (Homo sapiens), sequence (Q8NGD4 whole entry): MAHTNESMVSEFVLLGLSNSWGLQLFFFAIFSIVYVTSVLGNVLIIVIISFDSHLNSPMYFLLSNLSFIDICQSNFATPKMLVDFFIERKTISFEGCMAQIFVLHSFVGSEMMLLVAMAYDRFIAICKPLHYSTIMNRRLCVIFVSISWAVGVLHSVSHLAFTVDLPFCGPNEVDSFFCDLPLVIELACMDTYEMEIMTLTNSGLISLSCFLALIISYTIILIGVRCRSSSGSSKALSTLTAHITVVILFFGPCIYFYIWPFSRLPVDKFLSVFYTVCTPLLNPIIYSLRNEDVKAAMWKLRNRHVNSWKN
Procedure, shortened: as §1

OR4K1 R304H = test system: OR4K1 R304H
OR4K1 R304H, sequence (as listed by the source, stated change not applied): as the sequence (Q8NGD4 whole entry) above, with R304H counted along it
Procedure, shortened: as §1

OR4K13 (Homo sapiens) = OR4K13 (Homo sapiens) (UniProt Q8NH42)
OR4K13 (Homo sapiens), sequence (Q8NH42 whole entry): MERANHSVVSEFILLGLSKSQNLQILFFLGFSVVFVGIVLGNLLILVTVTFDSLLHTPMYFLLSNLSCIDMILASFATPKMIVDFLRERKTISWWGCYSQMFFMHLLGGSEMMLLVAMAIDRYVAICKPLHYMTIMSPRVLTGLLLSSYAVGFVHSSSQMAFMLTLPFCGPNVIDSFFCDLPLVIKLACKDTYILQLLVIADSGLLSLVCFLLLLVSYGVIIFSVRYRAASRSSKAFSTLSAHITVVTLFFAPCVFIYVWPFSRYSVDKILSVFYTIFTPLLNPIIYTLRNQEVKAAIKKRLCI
Procedure, shortened: as §1

OR4K14 (Homo sapiens) = OR4K14 (Homo sapiens) (UniProt Q8NGD5)
OR4K14 (Homo sapiens), sequence (Q8NGD5 whole entry): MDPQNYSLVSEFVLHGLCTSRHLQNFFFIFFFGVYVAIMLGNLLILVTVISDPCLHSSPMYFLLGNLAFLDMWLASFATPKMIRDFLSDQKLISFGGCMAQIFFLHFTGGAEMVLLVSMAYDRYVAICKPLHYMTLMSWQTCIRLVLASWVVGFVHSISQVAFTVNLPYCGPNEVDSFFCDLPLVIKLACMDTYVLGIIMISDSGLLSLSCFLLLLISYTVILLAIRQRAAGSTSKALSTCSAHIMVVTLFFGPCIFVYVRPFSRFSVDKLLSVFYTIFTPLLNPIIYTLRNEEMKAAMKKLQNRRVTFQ
Procedure, shortened: as §1

OR4K15 (Homo sapiens) = OR4K15 (Homo sapiens) (UniProt Q8NH41)
OR4K15 (Homo sapiens), sequence (Q8NH41 whole entry): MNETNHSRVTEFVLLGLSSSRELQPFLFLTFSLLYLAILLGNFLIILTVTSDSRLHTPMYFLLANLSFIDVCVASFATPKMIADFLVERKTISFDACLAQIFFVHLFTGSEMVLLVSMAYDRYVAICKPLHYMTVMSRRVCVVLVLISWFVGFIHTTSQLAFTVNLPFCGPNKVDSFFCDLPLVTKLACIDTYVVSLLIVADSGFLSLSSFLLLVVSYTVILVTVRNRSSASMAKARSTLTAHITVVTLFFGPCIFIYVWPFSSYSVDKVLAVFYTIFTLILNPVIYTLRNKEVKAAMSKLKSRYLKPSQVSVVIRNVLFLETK
Procedure, shortened: as §1

Measured: odorant receptor agonist call

OR4F3 (Homo sapiens), sequence (Q6IEY1 whole entry): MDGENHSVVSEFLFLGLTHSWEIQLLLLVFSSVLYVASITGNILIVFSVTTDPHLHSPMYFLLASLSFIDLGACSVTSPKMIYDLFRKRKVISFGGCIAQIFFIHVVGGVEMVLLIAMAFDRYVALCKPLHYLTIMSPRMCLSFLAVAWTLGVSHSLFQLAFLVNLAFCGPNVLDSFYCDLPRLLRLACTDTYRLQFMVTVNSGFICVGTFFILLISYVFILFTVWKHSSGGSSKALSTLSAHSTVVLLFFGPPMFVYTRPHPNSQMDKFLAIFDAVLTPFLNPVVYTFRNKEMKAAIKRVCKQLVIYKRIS

C=CCOC(=O)Cc1ccccc1
not listed: OR4K15 (Homo sapiens)
inactive: all other assays above

Cc1c([N+](=O)[O-])c(C)c([N+](=O)[O-])c(C(C)(C)C)c1[N+](=O)[O-]
not listed: OR4F5 T141A Q293R | OR4K1 R304H
inactive: all other assays above
